Measured values: ChEMBL document CHEMBL2177043, “HIV-1 X4 activities of polycationic "viologen" based dendrimers by interaction with the chemokine receptor CXCR4: study of structure-activity relationship” (J Med Chem, 2012)
Active and inactive are the calls of the source. No cut-off for these calls is given here.

Assays:
[1] = target: T1, C-C chemokine receptor type 5 (Homo sapiens, UniProt P51681); experiment: Agonist activity against CCR5 expressed in U87.CD4.CCR5 cells assessed as stimulation of calcium signaling incubated for 10 mins by FLIPR
T1 sequence (P51681 whole entry, looked up): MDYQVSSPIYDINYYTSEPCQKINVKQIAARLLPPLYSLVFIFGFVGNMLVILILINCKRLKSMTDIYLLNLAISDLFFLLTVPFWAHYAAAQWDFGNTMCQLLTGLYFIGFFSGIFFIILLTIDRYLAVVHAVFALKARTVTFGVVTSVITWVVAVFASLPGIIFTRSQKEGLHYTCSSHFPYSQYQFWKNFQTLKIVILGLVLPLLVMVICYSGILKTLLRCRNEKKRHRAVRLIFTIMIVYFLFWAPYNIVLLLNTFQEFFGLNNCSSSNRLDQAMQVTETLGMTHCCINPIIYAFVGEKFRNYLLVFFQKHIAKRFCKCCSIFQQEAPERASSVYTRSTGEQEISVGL

[2] = tested on: Human immunodeficiency virus 1; experiment: Antiviral activity against X4 HIV1 NL4.3 infected in human MT4 cells assessed as inhibition of viral replication pre-incubated for 30 mins […]; type: functional, organism-based; settings: Human immunodeficiency virus 1, NL4.3, MT4
[3] = target: T2, C-X-C chemokine receptor type 4 (Homo sapiens, UniProt P61073); experiment: Agonist activity against CXCR4 expressed in U87.CD.CXCR4 cells assessed as stimulation of calcium signaling incubated for 10 mins by FLIPR; type: functional, cell-based
T2 sequence (P61073 whole entry): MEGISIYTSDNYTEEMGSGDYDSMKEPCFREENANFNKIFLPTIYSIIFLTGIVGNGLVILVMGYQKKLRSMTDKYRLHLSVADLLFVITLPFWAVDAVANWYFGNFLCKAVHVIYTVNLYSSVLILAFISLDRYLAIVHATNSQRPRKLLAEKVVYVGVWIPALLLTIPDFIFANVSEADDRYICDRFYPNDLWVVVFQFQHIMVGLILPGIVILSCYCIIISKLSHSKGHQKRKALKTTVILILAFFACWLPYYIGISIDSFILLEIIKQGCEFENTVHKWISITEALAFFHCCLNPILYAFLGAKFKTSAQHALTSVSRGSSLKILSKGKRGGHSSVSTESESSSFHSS
Procedure, shortened: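 U87.CD4 cells stably carrying CXCR4 or CCR5, trypsinized and seeded at 2 × 10⁴ cells/well on 0.2% gelatin the day before. Loaded with Fluo-3 AM (4 μM, 45 min, 37 °C), washed, then exposed to test agents alone at varied concentrations in assay buffer for 10 min at 37 °C. Cytosolic Ca²⁺ rise monitored over time by FLIPR to detect any agonist-triggered signal.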

[4] = target: T1, C-C chemokine receptor type 5; experiment: Antagonist activity against CCR5 expressed in U87.CD4.CCR5 cells assessed as inhibition of CCL3L1-induced calcium signaling incubated for 10 mins by FLIPR; type: functional, cell-based
Procedure, shortened: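 U87.CD4.CCR5 cells seeded at 2 × 10⁴/well on 0.2% gelatin the day before, loaded with 4 μM Fluo-3 AM for 45 min at 37 °C, washed, then preincubated with compounds at varied concentrations in assay buffer for 10 min at 37 °C. Stimulated with 10 ng/mL LD78β (CCL3L1); Ca²⁺ flux recorded by FLIPR.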

[5] = target: T2, C-X-C chemokine receptor type 4; experiment: Inhibition of CXCL-12'AF647 binding to CXCR4 in human SUPT1 cells incubated for 15 mins by FACS; type: cell-based
Procedure, shortened: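 SupT1 cells (high CXCR4) washed, then incubated 15 min at room temperature with compounds at varied concentrations in HBSS containing 20 mM HEPES and 0.2% BSA, pH 7.4. CXCL12-AF647 added at 25 ng/mL final for 30 min at room temperature. Cells washed, fixed in 1% paraformaldehyde, and read by flow cytometry on FL4.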

[6] = target: T2, C-X-C chemokine receptor type 4; experiment: Inhibition of anti-CXCR4 mAbs clone 1D9 binding to CXCR4 in human SUPT1 cells incubated for 30 mins by FACS
[7] = Cytotoxicity against human MT4 cells by MTT assay; type: cell-based
[8] = target: T1, C-C chemokine receptor type 5; experiment: Antagonist activity against CCR5 expressed in U87.CD4.CCR5 cells assessed as inhibition of CCL3L1-induced calcium signaling incubated for 10 mins by FLIPR
[9] = Cytotoxicity against human PBMC cells by MTT assay; type: cell-based
[10] = target: T2, C-X-C chemokine receptor type 4; experiment: Inhibition of anti-CXCR4 mAbs clone 173 binding to CXCR4 in human SUPT1 cells incubated for 30 mins by FACS
[11] = tested on: Human immunodeficiency virus 1; experiment: Antiviral activity against X4 HIV1 NL4.3 infected in human PBMC assessed as inhibition of viral replication pre-incubated for 30 mins measured 5 days post infection by MTT assay; type: functional, organism-based; settings: Human immunodeficiency virus 1, NL4.3
Procedure, shortened: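 Human PBMC infected with HIV-1 NL4.3. IC₅₀ is the concentration inhibiting viral replication by 50%, averaged over two independent experiments. Cytotoxicity (CC₅₀, 50% loss of PBMC viability) evaluated in the same assay.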

[12] = target: T2, C-X-C chemokine receptor type 4; experiment: Antagonist activity against CXCR4 expressed in U87.CD.CXCR4 cells assessed as inhibition of CXCL12-induced calcium signaling incubated for 10 mins by FLIPR; type: functional, cell-based
Procedure, shortened: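 U87.CD4.CXCR4 cells seeded at 2 × 10⁴/well on 0.2% gelatin the day before, loaded with 4 μM Fluo-3 AM for 45 min at 37 °C, washed, then preincubated with compounds at varied concentrations in assay buffer for 10 min at 37 °C. Challenged with 25 ng/mL CXCL12; Ca²⁺ flux followed over time by FLIPR.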

[13] = target: T2, C-X-C chemokine receptor type 4; experiment: Inhibition of anti-CXCR4 mAbs clone 12G5 binding to CXCR4 in human SUPT1 cells incubated for 30 mins by FACS

Row | Compound | Activity [1] | IC50 [2] [µg/mL] | Activity [3] | IC50 [4] [nM] | IC50 [5] [nM] | IC50 [6] [nM] | inhibition [6] | CC50 [7] [µg/mL] | inhibition [8] | CC50 [9] [µg/mL] | IC50 [10] [nM] | inhibition [10] | IC50 [11] [µg/mL] | IC50 [12] [nM] | inhibition [12] | IC50 [13] [nM] | inhibition [13]
1 | CC[n+]1ccc(-c2cc[n+](Cc3cc(C[n+]4ccc(-c5cc[n+](CC)cc5)cc4)cc(C[n+]4ccc(-c5cc[n+](Cc6cc(C[n+]7ccc(-c8cc[n+](Cc9cc(C[n+]%10ccc(-c%11cc[n+](CC)cc%11)cc%10)cc(C[n+]%10ccc(-c%11cc[n+](CC)cc%11)cc%10)c9)cc8)cc7)cc(C[n+]7ccc(-c8cc[n+](Cc9cc(C[n+]%10ccc(-c%11cc[n+](CC)cc%11)cc%10)cc(C[n+]%10ccc(-c%11cc[n+](CC)cc%11)cc%10)c9)cc8)cc7)c6)cc5)cc4)c3)cc2)cc1.F[P-](F)(F)(F)(F)F.F[P-](F)(F)(F)(F)F.F[P-](F)(F)(F)(F)F.F[P-](F)(F)(F)(F)F.F[P-](F)(F)(F)(F)F.F[P-](F)(F)(F)(F)F.F[P-](F)(F)(F)(F)F.F[P-](F)(F)(F)(F)F.F[P-](F)(F)(F)(F)F.F[P-](F)(F)(F)(F)F.F[P-](F)(F)(F)(F)F.F[P-](F)(F)(F)(F)F.F[P-](F)(F)(F)(F)F.F[P-](F)(F)(F)(F)F.F[P-](F)(F)(F)(F)F.F[P-](F)(F)(F)(F)F.F[P-](F)(F)(F)(F)F.F[P-](F)(F)(F)(F)F | inactive | 0.8 | inactive | 4860 | 309 | 464 | Dose-dependent effect | 11 | Dose-dependent effect | 20 | 378 | Dose-dependent effect | 0.34 | 294 | Dose-dependent effect | 260 | Dose-dependent effect
2 | c1cc(CN2CCCNCCNCCCNCC2)ccc1CN1CCCNCCNCCCNCC1 [PLERIXAFOR] |  |  |  |  |  |  |  | > 10 |  | > 10 |  |  |  |  |  |  | 
3 | Cc1cn(CCC[n+]2ccc(-c3cc[n+](Cc4cc(C[n+]5ccc(-c6cc[n+](CCCn7cc(C)c(=O)[nH]c7=O)cc6)cc5)cc(C[n+]5ccc(-c6cc[n+](Cc7cc(C[n+]8ccc(-c9cc[n+](Cc%10cc(C[n+]%11ccc(-c%12cc[n+](CCCn%13cc(C)c(=O)[nH]c%13=O)cc%12)cc%11)cc(C[n+]%11ccc(-c%12cc[n+](CCCn%13cc(C)c(=O)[nH]c%13=O)cc%12)cc%11)c%10)cc9)cc8)cc(-[n+]8ccc(-c9cc[n+](-c%10cc(C[n+]%11ccc(-c%12cc[n+](Cc%13cc(C[n+]%14ccc(-c%15cc[n+](CCCn%16cc(C)c(=O)[nH]c%16=O)cc%15)cc%14)cc(C[n+]%14ccc(-c%15cc[n+](CCCn%16cc(C)c(=O)[nH]c%16=O)cc%15)cc%14)c%13)cc%12)cc%11)cc(C[n+]%11ccc(-c%12cc[n+](Cc%13cc(C[n+]%14ccc(-c%15cc[n+](CCCn%16cc(C)c(=O)[nH]c%16=O)cc%15)cc%14)cc(C[n+]%14ccc(-c%15cc[n+](CCCn%16cc(C)c(=O)[nH]c%16=O)cc%15)cc%14)c%13)cc%12)cc%11)c%10)cc9)cc8)c7)cc6)cc5)c4)cc3)cc2)c(=O)[nH]c1=O.F[P-](F)(F)(F)(F)F.F[P-](F)(F)(F)(F)F.F[P-](F)(F)(F)(F)F.F[P-](F)(F)(F)(F)F.F[P-](F)(F)(F)(F)F.F[P-](F)(F)(F)(F)F.F[P-](F)(F)(F)(F)F.F[P-](F)(F)(F)(F)F.F[P-](F)(F)(F)(F)F.F[P-](F)(F)(F)(F)F.F[P-](F)(F)(F)(F)F.F[P-](F)(F)(F)(F)F.F[P-](F)(F)(F)(F)F.F[P-](F)(F)(F)(F)F.F[P-](F)(F)(F)(F)F.F[P-](F)(F)(F)(F)F.F[P-](F)(F)(F)(F)F.F[P-](F)(F)(F)(F)F.F[P-](F)(F)(F)(F)F.F[P-](F)(F)(F)(F)F.F[P-](F)(F)(F)(F)F.F[P-](F)(F)(F)(F)F.F[P-](F)(F)(F)(F)F.F[P-](F)(F)(F)(F)F.F[P-](F)(F)(F)(F)F.F[P-](F)(F)(F)(F)F |  | 1.5 |  | 3660 | 207 | 326 |  | 19 |  | 20 | 210 |  | 0.41 | 273 |  | 236 | 
4 | CCc1cc[n+](-c2cc[n+](Cc3cc(C[n+]4ccc(-c5cc[n+](CC)cc5)cc4)cc(C[n+]4ccc(-c5cc[n+](Cc6cc(C[n+]7ccc(-c8cc[n+](Cc9cc(C[n+]%10ccc(-c%11cc[n+](CC)cc%11)cc%10)cc(C[n+]%10ccc(-c%11cc[n+](CC)cc%11)cc%10)c9)cc8)cc7)cc(-[n+]7ccc(-c8cc[n+](-c9cc(C[n+]%10ccc(-c%11cc[n+](Cc%12cc(C[n+]%13ccc(-c%14cc[n+](CC)cc%14)cc%13)cc(C[n+]%13ccc(-c%14cc[n+](CC)cc%14)cc%13)c%12)cc%11)cc%10)cc(C[n+]%10ccc(-c%11cc[n+](Cc%12cc(C[n+]%13ccc(-c%14cc[n+](CC)cc%14)cc%13)cc(C[n+]%13ccc(-c%14cc[n+](CC)cc%14)cc%13)c%12)cc%11)cc%10)c9)cc8)cc7)c6)cc5)cc4)c3)cc2)cc1.F[P-](F)(F)(F)(F)F.F[P-](F)(F)(F)(F)F.F[P-](F)(F)(F)(F)F.F[P-](F)(F)(F)(F)F.F[P-](F)(F)(F)(F)F.F[P-](F)(F)(F)(F)F.F[P-](F)(F)(F)(F)F.F[P-](F)(F)(F)(F)F.F[P-](F)(F)(F)(F)F.F[P-](F)(F)(F)(F)F.F[P-](F)(F)(F)(F)F.F[P-](F)(F)(F)(F)F.F[P-](F)(F)(F)(F)F.F[P-](F)(F)(F)(F)F.F[P-](F)(F)(F)(F)F.F[P-](F)(F)(F)(F)F.F[P-](F)(F)(F)(F)F.F[P-](F)(F)(F)(F)F.F[P-](F)(F)(F)(F)F.F[P-](F)(F)(F)(F)F.F[P-](F)(F)(F)(F)F.F[P-](F)(F)(F)(F)F.F[P-](F)(F)(F)(F)F.F[P-](F)(F)(F)(F)F.F[P-](F)(F)(F)(F)F.F[P-](F)(F)(F)(F)F |  | 0.9 |  | 12100 | 285 | 446 |  | 34 |  | 100 | 203 |  | 0.12 | 538 |  | 344 | 
5 | Cc1cn(CCC[n+]2ccc(-c3cc[n+](Cc4cc(C[n+]5ccc(-c6cc[n+](CCCn7cc(C)c(=O)[nH]c7=O)cc6)cc5)cc(C[n+]5ccc(-c6cc[n+](Cc7cc(C[n+]8ccc(-c9cc[n+](Cc%10cc(C[n+]%11ccc(-c%12cc[n+](CCCn%13cc(C)c(=O)[nH]c%13=O)cc%12)cc%11)cc(C[n+]%11ccc(-c%12cc[n+](CCCn%13cc(C)c(=O)[nH]c%13=O)cc%12)cc%11)c%10)cc9)cc8)cc(C[n+]8ccc(-c9cc[n+](Cc%10cc(C[n+]%11ccc(-c%12cc[n+](CCCn%13cc(C)c(=O)[nH]c%13=O)cc%12)cc%11)cc(C[n+]%11ccc(-c%12cc[n+](CCCn%13cc(C)c(=O)[nH]c%13=O)cc%12)cc%11)c%10)cc9)cc8)c7)cc6)cc5)c4)cc3)cc2)c(=O)[nH]c1=O.F[P-](F)(F)(F)(F)F.F[P-](F)(F)(F)(F)F.F[P-](F)(F)(F)(F)F.F[P-](F)(F)(F)(F)F.F[P-](F)(F)(F)(F)F.F[P-](F)(F)(F)(F)F.F[P-](F)(F)(F)(F)F.F[P-](F)(F)(F)(F)F.F[P-](F)(F)(F)(F)F.F[P-](F)(F)(F)(F)F.F[P-](F)(F)(F)(F)F.F[P-](F)(F)(F)(F)F.F[P-](F)(F)(F)(F)F.F[P-](F)(F)(F)(F)F.F[P-](F)(F)(F)(F)F.F[P-](F)(F)(F)(F)F.F[P-](F)(F)(F)(F)F.F[P-](F)(F)(F)(F)F |  | 1.8 |  | 1870 | 231 | 516 |  | 10 |  | 20 | 403 |  | 0.89 | 279 |  | 352 | 
